Data: ChEMBL document CHEMBL2016459, “Toll-like receptor (TLR)-7 and -8 modulatory activities of dimeric imidazoquinolines” (J Med Chem, 2012)
Active and inactive are the calls of the source. The rule behind the calls is not given here.

Key:
[1] = molecular target: Toll-like receptor 3 (Homo sapiens) (UniProt O15455); assay: Agonist activity at human TLR3 HEK-Blue cells assessed as increase in NFkappaB activation by sAP reporter gene assay; format: functional, cell-based
Method in brief: (§1)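 HEK293 cells stably transfected with human TLR3, TLR7 or TLR8 plus MD2 and an NF-κB/AP-1-driven secreted alkaline phosphatase reporter (HEK-Blue), kept in selection medium with zeocin and normocin. Cells at ~10^5 cells/ml were grown to confluency and then given graded concentrations of stimuli. Supernatant sAP was read spectrophotometrically at 620 nm with a chromogen in HEK-detection medium.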

[2] = molecular target: T1, Toll-like receptor 7 (Homo sapiens, UniProt Q9NYK1); assay: Agonist activity at human TLR7 expressed in HEK-Blue cells assessed as increase in NFkappaB activation by sAP reporter gene assay; format: functional, cell-based; method in brief: as §1
T1 sequence (Q9NYK1 whole entry): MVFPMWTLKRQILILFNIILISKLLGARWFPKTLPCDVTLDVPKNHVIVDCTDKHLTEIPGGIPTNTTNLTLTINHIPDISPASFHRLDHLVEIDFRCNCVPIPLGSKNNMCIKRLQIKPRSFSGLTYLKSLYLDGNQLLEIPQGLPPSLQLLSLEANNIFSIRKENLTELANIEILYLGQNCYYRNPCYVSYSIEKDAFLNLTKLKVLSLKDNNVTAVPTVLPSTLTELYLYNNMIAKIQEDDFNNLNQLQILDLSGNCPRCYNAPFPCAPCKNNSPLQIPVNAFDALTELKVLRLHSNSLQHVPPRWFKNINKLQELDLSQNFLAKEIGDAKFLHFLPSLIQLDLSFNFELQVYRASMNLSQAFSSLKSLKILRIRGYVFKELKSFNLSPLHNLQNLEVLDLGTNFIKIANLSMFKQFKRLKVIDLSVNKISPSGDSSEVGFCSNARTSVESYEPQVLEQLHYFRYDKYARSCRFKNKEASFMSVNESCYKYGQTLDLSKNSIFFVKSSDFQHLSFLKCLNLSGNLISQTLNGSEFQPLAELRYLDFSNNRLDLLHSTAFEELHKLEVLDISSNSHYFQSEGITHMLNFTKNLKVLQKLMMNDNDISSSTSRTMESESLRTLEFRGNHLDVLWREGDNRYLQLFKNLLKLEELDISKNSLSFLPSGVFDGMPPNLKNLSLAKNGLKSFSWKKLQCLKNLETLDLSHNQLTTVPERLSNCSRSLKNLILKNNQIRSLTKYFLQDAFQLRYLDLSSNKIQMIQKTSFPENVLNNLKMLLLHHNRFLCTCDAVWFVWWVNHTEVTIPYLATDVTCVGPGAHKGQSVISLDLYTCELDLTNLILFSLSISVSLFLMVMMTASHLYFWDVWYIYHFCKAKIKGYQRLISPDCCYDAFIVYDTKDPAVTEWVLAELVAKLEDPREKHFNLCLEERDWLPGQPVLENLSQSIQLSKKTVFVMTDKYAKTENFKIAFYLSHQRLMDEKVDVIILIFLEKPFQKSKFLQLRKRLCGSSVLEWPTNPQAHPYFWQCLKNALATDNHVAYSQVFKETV

[3] = molecular target: T2, Toll-like receptor 7 (Homo sapiens) (UniProt Q9NYK1); assay: (§2) Antagonist activity at TLR7 in human PBMC assessed as inhibition of gardiquimod-induced TNF-alpha release after 12 hrs by bead array assay; format: functional
T2 sequence (whole entry): T1 sequence (Q9NYK1 whole entry)
Method in brief: (§3)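 Human PBMCs from healthy donors, isolated by Ficoll-Hypaque, 10⁶ cells per aliquot. Cells were incubated 12 h with graded test concentrations plus 10 μg/ml gardiquimod. Supernatants were diluted 1:20 and analytes measured in triplicate by cytokine/chemokine bead array. Three independent experiments.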

[4] = molecular target: T2, Toll-like receptor 7 (Homo sapiens); assay: (§4) Antagonist activity at TLR7 in human PBMC assessed as inhibition of gardiquimod-induced IL-1beta release after 12 hrs by bead array assay; format: functional; method in brief: as §3
[5] = molecular target: T1, Toll-like receptor 7; assay: Antagonist activity at TLR7 in human PBMC assessed as inhibition of gardiquimod-induced IL-8 release after 12 hrs by bead array assay; format: functional; method in brief: as §3
[6] = molecular target: T3, Toll-like receptor 8 (Homo sapiens, UniProt Q9NR97); assay: Antagonist activity at TLR8 in human PBMC assessed as inhibition of CL075-TNF-alpha release after 12 hrs by bead array assay; format: functional
T3 sequence (Q9NR97 whole entry): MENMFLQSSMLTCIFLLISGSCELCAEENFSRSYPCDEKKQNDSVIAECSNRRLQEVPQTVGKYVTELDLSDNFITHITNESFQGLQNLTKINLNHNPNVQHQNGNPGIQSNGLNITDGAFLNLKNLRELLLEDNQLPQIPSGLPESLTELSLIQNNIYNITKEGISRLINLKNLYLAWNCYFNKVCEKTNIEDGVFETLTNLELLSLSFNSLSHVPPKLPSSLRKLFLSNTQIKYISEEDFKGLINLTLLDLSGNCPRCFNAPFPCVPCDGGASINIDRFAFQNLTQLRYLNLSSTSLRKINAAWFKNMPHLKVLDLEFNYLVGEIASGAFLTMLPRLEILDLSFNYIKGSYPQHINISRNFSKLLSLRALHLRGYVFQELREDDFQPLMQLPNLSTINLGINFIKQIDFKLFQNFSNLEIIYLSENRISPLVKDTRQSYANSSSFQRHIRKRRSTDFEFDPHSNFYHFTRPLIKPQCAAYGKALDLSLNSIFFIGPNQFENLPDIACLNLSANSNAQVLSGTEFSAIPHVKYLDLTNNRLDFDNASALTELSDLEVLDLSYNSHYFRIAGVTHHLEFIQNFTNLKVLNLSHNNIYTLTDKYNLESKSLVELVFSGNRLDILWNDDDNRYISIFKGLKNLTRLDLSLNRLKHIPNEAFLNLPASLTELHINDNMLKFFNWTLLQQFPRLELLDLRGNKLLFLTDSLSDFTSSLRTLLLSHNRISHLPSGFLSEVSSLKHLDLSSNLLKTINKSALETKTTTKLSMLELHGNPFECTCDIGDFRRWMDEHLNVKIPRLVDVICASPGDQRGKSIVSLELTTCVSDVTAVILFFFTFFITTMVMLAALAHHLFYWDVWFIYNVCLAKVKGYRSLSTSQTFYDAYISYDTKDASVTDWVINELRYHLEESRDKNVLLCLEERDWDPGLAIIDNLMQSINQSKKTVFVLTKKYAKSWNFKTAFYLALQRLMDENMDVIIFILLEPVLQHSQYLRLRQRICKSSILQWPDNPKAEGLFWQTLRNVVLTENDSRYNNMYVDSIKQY
Method in brief: (§5)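 Ficoll-Hypaque-isolated healthy-donor PBMCs (10⁶ cells) were exposed 12 h to graded test concentrations together with 10 μg/ml CL075. Supernatants were diluted 1:20 and each cytokine or chemokine assayed in triplicate by bead array. Three independent experiments.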

[7] = molecular target: T3, Toll-like receptor 8; assay: Antagonist activity at TLR8 in human PBMC assessed as inhibition of CL075-induced IL-6 release after 12 hrs by bead array assay; format: functional; method in brief: as §5
[8] = molecular target: T3, Toll-like receptor 8; assay: Antagonist activity at TLR8 in human PBMC assessed as inhibition of CL075-induced IL-8 release after 12 hrs by bead array assay; format: functional; method in brief: as §5
[9] = molecular target: T1, Toll-like receptor 7; assay: Antagonist activity at TLR7 in human PBMC assessed as inhibition of gardiquimod-induced IL-6 release after 12 hrs by bead array assay; format: functional; method in brief: as §3
[10] = molecular target: T1, Toll-like receptor 7; assay: as §2; format: functional; method in brief: as §3
[11] = molecular target: T1, Toll-like receptor 7; assay: as §4; format: functional; method in brief: as §3
[12] = molecular target: T1, Toll-like receptor 7; assay: Antagonist activity at TLR7 in human PBMC assessed as inhibition of gardiquimod-induced CXCL10 release after 12 hrs by bead array assay; format: functional; method in brief: as §3
[13] = molecular target: T1, Toll-like receptor 7; assay: Antagonist activity at TLR7 in human PBMC assessed as inhibition of gardiquimod-induced CCL2 release after 12 hrs by bead array assay; format: functional; method in brief: as §3
[14] = molecular target: T3, Toll-like receptor 8; assay: Antagonist activity at TLR8 in human PBMC assessed as inhibition of CL075-induced IL-1beta release after 12 hrs by bead array assay; format: functional; method in brief: as §5
[15] = molecular target: T3, Toll-like receptor 8; assay: Antagonist activity at TLR8 in human PBMC assessed as inhibition of CL075-induced CXCL10 release after 12 hrs by bead array assay; format: functional; method in brief: as §5
[16] = molecular target: T3, Toll-like receptor 8; assay: Antagonist activity at TLR8 in human PBMC assessed as inhibition of CL075-induced CCL2 release after 12 hrs by bead array assay; format: functional; method in brief: as §5
[17] = molecular target: T4, Toll-like receptor 8 (Homo sapiens) (UniProt Q9NR97); assay: Inhibition of human TLR8 expressed in HEK-Blue cells by schild plot analysis
T4 sequence (whole entry): T3 sequence (Q9NR97 whole entry)

[18] = test system: PBMC; assay: Immunostimulatory activity in human PBMC assessed as induction IFN-alpha production after 12 hrs by ELISA; format: functional, cell-based
Method in brief: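 Healthy-donor PBMCs were prepared by Ficoll-Hypaque gradient and aliquoted at 10⁶ cells. Cells were stimulated 12 h with graded test concentrations. Supernatant was diluted 1:20 and IFN-α measured in triplicate by high-sensitivity human IFN-α ELISA.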

[19] = molecular target: T3, Toll-like receptor 8; assay: Agonist activity at human TLR8 expressed in HEK-Blue cells assessed as increase in NFkappaB activation by sAP reporter gene assay; format: functional, cell-based; method in brief: as §1

Chain of Toll-like receptor 3 (Homo sapiens) (O15455 whole entry): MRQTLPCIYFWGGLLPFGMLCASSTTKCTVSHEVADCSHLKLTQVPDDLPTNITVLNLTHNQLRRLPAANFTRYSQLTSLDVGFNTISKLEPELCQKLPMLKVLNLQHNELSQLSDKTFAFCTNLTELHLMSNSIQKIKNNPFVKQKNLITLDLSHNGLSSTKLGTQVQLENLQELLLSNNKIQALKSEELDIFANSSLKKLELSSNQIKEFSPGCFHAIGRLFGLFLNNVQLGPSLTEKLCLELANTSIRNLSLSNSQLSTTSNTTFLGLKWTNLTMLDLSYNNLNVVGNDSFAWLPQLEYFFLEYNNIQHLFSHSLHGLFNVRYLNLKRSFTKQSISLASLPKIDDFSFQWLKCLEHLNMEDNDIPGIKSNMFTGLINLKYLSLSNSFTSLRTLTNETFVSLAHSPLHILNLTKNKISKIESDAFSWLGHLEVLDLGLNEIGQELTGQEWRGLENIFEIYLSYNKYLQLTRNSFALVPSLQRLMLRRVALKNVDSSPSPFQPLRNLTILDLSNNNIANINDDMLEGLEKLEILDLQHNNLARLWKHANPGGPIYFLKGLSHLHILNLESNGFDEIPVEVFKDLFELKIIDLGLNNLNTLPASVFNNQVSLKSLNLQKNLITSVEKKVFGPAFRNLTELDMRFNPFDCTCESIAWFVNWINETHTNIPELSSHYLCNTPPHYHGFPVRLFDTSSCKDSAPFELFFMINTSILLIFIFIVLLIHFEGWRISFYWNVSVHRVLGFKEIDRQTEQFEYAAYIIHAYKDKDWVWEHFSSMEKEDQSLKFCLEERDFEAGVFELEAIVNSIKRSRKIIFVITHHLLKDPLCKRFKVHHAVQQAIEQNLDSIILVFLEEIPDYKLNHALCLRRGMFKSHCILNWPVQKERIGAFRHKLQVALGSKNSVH

Compound | Activity [1] | EC50 [2] [nM] | also measured
CCCCc1nc2c(NCCCCNc3nc4ccccc4c4c3nc(CCCC)n4Cc3ccccc3)nc3ccccc3c2n1Cc1ccccc1 | inactive | 2050 | –
CCN(CC)CCCC(C)Nc1ccnc2cc(Cl)ccc12 (centres undefined) | – | – | inhibition [3]: Active; inhibition [4]: Active
Nc1nc2ccccc2c2c1nc(CCCCCCCCCCc1nc3c(N)nc4ccccc4c3n1Cc1ccccc1)n2Cc1ccccc1 | inactive | – | –
CCCCc1nc2c(N)nc3ccccc3c2n1Cc1ccc(CNC(=O)CCCCCCC(=O)NCc2ccc(Cn3c(CCCC)nc4c(N)nc5ccccc5c43)cc2)cc1 | inactive | 240 | Activity [18]: Dose-dependent effect
CCCCc1nc2c(NCCCCCCCCCCCCNc3nc4ccccc4c4c3nc(CCCC)n4Cc3ccccc3)nc3ccccc3c2n1Cc1ccccc1 | inactive | 1420 | Activity [18]: Dose-dependent effect
CCCCc1nc2c(N)nc3ccc(NC(=O)CCCCCCCCCCC(=O)Nc4ccc5nc(N)c6nc(CCCC)n(Cc7ccc(CN)cc7)c6c5c4)cc3c2n1Cc1ccc(CN)cc1 | inactive | 5400 | –
CCCCc1nc2c(NCCCCCCCCNc3nc4ccccc4c4c3nc(CCCC)n4Cc3ccccc3)nc3ccccc3c2n1Cc1ccccc1 | inactive | 560 | –
CCCCc1nc2c(N)nc3ccccc3c2n1Cc1ccc(CNC(=O)CCCCC(=O)NCc2ccc(Cn3c(CCCC)nc4c(N)nc5ccccc5c43)cc2)cc1 | inactive | 110 | Activity [18]: Dose-dependent effect
CCCCc1nc2c(N)nc3ccccc3c2n1Cc1ccc(CNC(=O)CCCCCCCCCCC(=O)NCc2ccc(Cn3c(CCCC)nc4c(N)nc5ccccc5c43)cc2)cc1 | inactive | 170 | EC50 [19]: 4780 nM; Activity [18]: Dose-dependent effect
Nc1nc2ccccc2c2c1nc(CCCCCCc1nc3c(N)nc4ccccc4c3n1Cc1ccccc1)n2Cc1ccccc1 | inactive | – | –
CCCCc1nc2c(NCCCCCCCCCCNc3nc4ccccc4c4c3nc(CCCC)n4Cc3ccccc3)nc3ccccc3c2n1Cc1ccccc1 | inactive | 3000 | –

More lines, main results first:

Activity [1] | EC50 [2] [nM] | Compound | also measured
inactive | – | Nc1nc2ccccc2c2c1nc(CCCc1nc3c(N)nc4ccccc4c3n1Cc1ccccc1)n2Cc1ccccc1 | IC50 [5]: 50 nM; IC50 [6]: 50 nM; IC50 [7]: 50 nM; IC50 [8]: 50 nM; IC50 [9]: 50 nM; IC50 [10]: 50 nM; IC50 [11]: 50 nM; IC50 [12]: 50 nM; IC50 [13]: 50 nM; IC50 [14]: 50 nM; IC50 [15]: 50 nM; IC50 [16]: 50 nM; inhibition [17]: Active
inactive | 4020 | CCCCc1nc2c(N)nc3ccc(NC(=O)CCCCCCC(=O)Nc4ccc5nc(N)c6nc(CCCC)n(Cc7ccc(CN)cc7)c6c5c4)cc3c2n1Cc1ccc(CN)cc1 | –
inactive | 7240 | CCCCc1nc2c(N)nc3ccc(NC(=O)CCCCC(=O)Nc4ccc5nc(N)c6nc(CCCC)n(Cc7ccc(CN)cc7)c6c5c4)cc3c2n1Cc1ccc(CN)cc1 | Activity [18]: Dose-dependent effect
inactive | 560 | CCCCc1nc2c(N)nc3ccc([N+](=O)[O-])cc3c2n1Cc1ccc(CN)cc1 | –
inactive | – | Nc1nc2ccccc2c2c1nc(CCCCc1nc3c(N)nc4ccccc4c3n1Cc1ccccc1)n2Cc1ccccc1 | –
inactive | 450 | CCCCc1nc2c(N)nc3ccc(N)cc3c2n1Cc1ccc(CN)cc1 | –
